Test results published in ChEMBL document CHEMBL1138839, “Antitumor Agents. 239. Isolation, structure elucidation, total synthesis, and anti-breast cancer activity of neo-tanshinlactone from Salvia miltiorrhiza” (2004).
Converted amounts (≈) assume the structure as drawn.

Legend:
MCF7 [1] = assay: Dose required for reduction in cell growth of human breast cancer MCF-7 cell line; assay type: functional; settings: read-out: ED50 (the source's name)
Outline: (§1)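 Freshly trypsinized cells in RPMI-1640 (25 mM HEPES, 0.25% sodium bicarbonate, 10% FBS, 100 μg/mL kanamycin) were seeded at 1500-7500 cells/well and dosed from DMSO-diluted stock. After 3 days they were fixed with cold 50% TCA, stained with 0.4% SRB, and read at 562 nm after dye solubilization. ED50 (50% growth reduction) is the mean of ≥3 independent determinations.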

MDA-MB-231 [2] = assay: Dose required for reduction in cell growth of human breast cancer MDA-MB-231 cell line; assay type: functional; settings: read-out: ED50 (the source's name); outline: as §1
A-431 [3] = assay: Effective dose for reduction in cell growth of human skin cancer A431 cell line; settings: A-431, read-out: ED50
SW-620 [4] = assay: Dose required for reduction in cell growth of human colon cancer SW620 cell line; assay type: functional; settings: read-out: ED50 (the source's name)
MDA-MB-231 [5] = assay: cells; assay type: functional; settings: Homo sapiens, MDA-MB-231, read-out: ED50
LNCaP [6] = assay: Dose required for reduction in cell growth of human AR-dependent prostate cancer LN-CaP cell line; assay type: functional; settings: read-out: ED50 (the source's name)
PC-3 = assay: Dose required for reduction in cell growth of human prostate cancer PC-3 cell line; assay type: functional; settings: read-out: ED50 (the source's name)
MCF7 [7] = assay: Dose required for reduction in cell growth of estrogen positive human breast cancer MCF-7 cell line (ER+); assay type: functional; settings: read-out: ED50 (the source's name)
SK-BR-3 = assay: Dose required for reduction in cell growth of estrogen negative human breast cancer SK-BR-3 cell line(ER-); assay type: functional; settings: read-out: ED50 (the source's name)
cells = assay type: functional; settings: Homo sapiens; read-out: ED50 (the source's name)
ZR-75-1 = assay: Dose required for reduction in cell growth of estrogen positive human breast cancer ZR-75-1 cell line (ER+); assay type: functional; settings: read-out: ED50 (the source's name)
KB [8] = assay: Dose required for reduction in cell growth of vincristine-resistant human nasopharyngeal carcinoma KB cell line; assay type: functional; settings: read-out: ED50 (the source's name)
KB [9] = assay: Dose required for reduction in cell growth of human nasopharyngeal carcinoma KB cell line; assay type: functional; settings: read-out: ED50 (the source's name)
MDA-MB-231 [10] = assay: Percent inhibition of cell growth in human breast cancer MDA-MB-231 cell line; assay type: functional
KB [11] = assay: Percent inhibition of cell growth in vincristine-resistant human nasopharyngeal carcinoma KB cell line; assay type: functional
A549 [12] = assay: Percent inhibition of cell growth in human lung cancer A549 cell line; assay type: functional
A-431 [13] = assay: Percent inhibition of human skin cancer A431 cell proliferation; assay type: functional
SW-620 [14] = assay: Percent inhibition of cell growth in human colon cancer SW620 cell line; assay type: functional
MCF7 [15] = assay: Percent inhibition of cell growth in human breast cancer MCF-7 cell line; assay type: functional
KB [16] = assay: Percent inhibition of cell growth in human nasopharyngeal carcinoma KB cell line; assay type: functional
A-431 [17] = assay: Effective concentration required for 50% reduction in cell growth of human skin cancer A431 cell line; assay type: functional; settings: read-out: ED50 (the source's name); outline: as §1
A549 [18] = assay: Dose required for reduction in human lung cancer A549 cell proliferation; assay type: functional; settings: read-out: ED50 (the source's name); outline: as §1
LNCaP [19] = assay: Percent inhibition of cell growth in human AR-dependent prostate cancer LN-CaP cell line; value ranges from 28-36; assay type: functional

SMILES | EC50 (MCF7 [1]) [µg/mL] | EC50 (MDA-MB-231 [2]) [µg/mL] | EC50 (SW-620 [4]) [µg/mL] | EC50 (MDA-MB-231 [5]) [µg/mL] | EC50 (LNCaP [6]) [µg/mL] | EC50 (PC-3) [µg/mL] | EC50 (MCF7 [7]) [µg/mL] | EC50 (SK-BR-3) [µg/mL] | EC50 (cells) [µg/mL] | EC50 (ZR-75-1) [µg/mL] | EC50 (KB [8]) [µg/mL] | EC50 (KB [9]) [µg/mL] | other results
C[C@H]1COC2=C1C(=O)C(=O)c1c2ccc2c1CCCC2(C)C [CRYPTOTANSHINONE] | 0.41 (≈ 1.38 µM) | 0.16 (≈ 0.54 µM) | – | – | – | – | – | – | – | – | – | – | –
CC/C(=C(\c1ccccc1)c1ccc(OCCN(C)C)cc1)c1ccccc1.O=C(O)CC(O)(CC(=O)O)C(=O)O [TAMOXIFEN CITRATE] | – | – | 4 | > 8 | 6 | 10 | 5 | 5 | 9 | 5 | 9 | 9 | EC50 (A-431 [3]): 7 µg/mL
Cc1cccc2c1ccc1c3occ(C)c3c(=O)oc21 | < 2.5 | > 20 | > 10 | > 10 | > 10 | 10 (≈ 37.8 µM) | 0.6 (≈ 2.27 µM) | 0.2 (≈ 0.757 µM) | 16 (≈ 60.5 µM) | 0.3 (≈ 1.14 µM) | > 10 | > 10 | Inhibition (MDA-MB-231 [10]): 17%; Inhibition (KB [11]): 9%; Inhibition (A549 [12]): 10%; Inhibition (A-431 [13]): 35%; Inhibition (SW-620 [14]): 22%; Inhibition (MCF7 [15]): 57%; Inhibition (KB [16]): 18%; EC50 (A-431 [17]): > 10 µg/mL; EC50 (A549 [18]): > 20 µg/mL; Inhibition (LNCaP [19]): 36%
Cc1coc2c1C(=O)C(=O)c1c-2ccc2c1CCCC2(C)C [TANSHINONE IIA] | 0.38 (≈ 1.29 µM) | 0.7 (≈ 2.38 µM) | – | – | – | – | – | – | – | – | – | – | –
Cc1coc2c1C(=O)C(=O)c1c-2ccc2c(C)cccc12 [TANSHINONE I] | 0.82 (≈ 2.97 µM) | 0.75 (≈ 2.71 µM) | – | – | – | – | – | – | – | – | – | – | –
